Reference: ChEMBL document CHEMBL2157880, “Synthesis, antimycobacterial and antibacterial activity of ciprofloxacin derivatives containing a N-substituted benzyl moiety” (2012)
Converted amounts (≈) assume the structure as drawn.

test system: Enterococcus faecalis; experiment: Antibacterial activity against Enterococcus faecalis 10-7 after 18 to 24 hrs by NCCLS method; assay type: functional
Procedure, shortened: (§1)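 Standard NCCLS (M100-S11) MIC testing against Gram-positive and Gram-negative strains. Plates were incubated at 35 °C for 18–24 h. The MIC was read as the lowest concentration giving complete inhibition of visible bacterial growth.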

Row | Structure (SMILES) | MIC [µg/mL]
1 | O=C(O)c1cn(C2CC2)c2cc(N3CCN(Cc4cc5c(cc4[N+](=O)[O-])OCO5)CC3)c(F)cc2c1=O | 32 (≈ 62.7 µM)

test system: Escherichia coli; experiment: Antibacterial activity against Escherichia coli 10-2 after 18 to 24 hrs by NCCLS method; assay type: functional; procedure, shortened: as §1

Row | Structure (SMILES) | MIC [µg/mL]
2 | O=C(O)c1cn(C2CC2)c2cc(N3CCN(Cc4cc5c(cc4[N+](=O)[O-])OCO5)CC3)c(F)cc2c1=O | 1 (≈ 1.96 µM)

test system: Klebsiella pneumoniae; experiment: Antibacterial activity against extended spectrum beta-lactamases producing Klebsiella pneumoniae 10-1 after 18 to 24 hrs by NCCLS method; assay type: functional; procedure, shortened: as §1

Row | Structure (SMILES) | MIC [µg/mL]
3 | O=C(O)c1cn(C2CC2)c2cc(N3CCN(Cc4cc5c(cc4[N+](=O)[O-])OCO5)CC3)c(F)cc2c1=O | > 128

test system: Pseudomonas aeruginosa; experiment: Antibacterial activity against Pseudomonas aeruginosa 10-18 after 18 to 24 hrs by NCCLS method; assay type: functional; procedure, shortened: as §1

Row | Structure (SMILES) | MIC [µg/mL]
4 | O=C(O)c1cn(C2CC2)c2cc(N3CCN(Cc4cc5c(cc4[N+](=O)[O-])OCO5)CC3)c(F)cc2c1=O | 2 (≈ 3.92 µM)

test system: Escherichia coli; experiment: Antibacterial activity against extended spectrum beta-lactamases producing Escherichia coli 10-2 after 18 to 24 hrs by NCCLS method; assay type: functional; procedure, shortened: as §1

Row | Structure (SMILES) | MIC [µg/mL]
5 | O=C(O)c1cn(C2CC2)c2cc(N3CCN(Cc4cc5c(cc4[N+](=O)[O-])OCO5)CC3)c(F)cc2c1=O | > 128

test system: Staphylococcus aureus; experiment: Antibacterial activity against methicillin-sensitive Staphylococcus aureus 10-11 after 18 to 24 hrs by NCCLS method; assay type: functional; procedure, shortened: as §1

Row | Structure (SMILES) | MIC [µg/mL]
6 | O=C(O)c1cn(C2CC2)c2cc(N3CCN(Cc4cc5c(cc4[N+](=O)[O-])OCO5)CC3)c(F)cc2c1=O | 0.5 (≈ 0.979 µM)

test system: Pseudomonas aeruginosa; experiment: Antibacterial activity against Pseudomonas aeruginosa 10-5 after 18 to 24 hrs by NCCLS method; assay type: functional; procedure, shortened: as §1

Row | Structure (SMILES) | MIC [µg/mL]
7 | O=C(O)c1cn(C2CC2)c2cc(N3CCN(Cc4cc5c(cc4[N+](=O)[O-])OCO5)CC3)c(F)cc2c1=O | 1 (≈ 1.96 µM)

test system: Mycobacterium tuberculosis; experiment: Antimycobacterial activity against Mycobacterium tuberculosis H37Rv ATCC 27294 by microplate alamar blue assay; assay type: functional
Procedure, shortened: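 Microplate Alamar Blue fluorescence assay on strain H37Rv ATCC 27294. MIC was the lowest concentration cutting fluorescence by ≥90% against the mean of replicate bacterium-only controls.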

Row | Structure (SMILES) | MIC [µg/mL]
8 | O=C(O)c1cn(C2CC2)c2cc(N3CCN(Cc4cc5c(cc4[N+](=O)[O-])OCO5)CC3)c(F)cc2c1=O | 2 (≈ 3.92 µM)

test system: Staphylococcus epidermidis; experiment: Antibacterial activity against methicillin-sensitive Staphylococcus epidermidis 10-11 after 18 to 24 hrs by NCCLS method; assay type: functional; procedure, shortened: as §1

Row | Structure (SMILES) | MIC [µg/mL]
9 | O=C(O)c1cn(C2CC2)c2cc(N3CCN(Cc4cc5c(cc4[N+](=O)[O-])OCO5)CC3)c(F)cc2c1=O | 1 (≈ 1.96 µM)

test system: Enterococcus faecalis; experiment: Antibacterial activity against Enterococcus faecalis 10-6 after 18 to 24 hrs by NCCLS method; assay type: functional; procedure, shortened: as §1

Row | Structure (SMILES) | MIC [µg/mL]
10 | O=C(O)c1cn(C2CC2)c2cc(N3CCN(Cc4cc5c(cc4[N+](=O)[O-])OCO5)CC3)c(F)cc2c1=O | 64 (≈ 125 µM)

test system: Escherichia coli; experiment: Antibacterial activity against extended spectrum beta-lactamases producing Escherichia coli 10-3 after 18 to 24 hrs by NCCLS method; assay type: functional; procedure, shortened: as §1

Row | Structure (SMILES) | MIC [µg/mL]
11 | O=C(O)c1cn(C2CC2)c2cc(N3CCN(Cc4cc5c(cc4[N+](=O)[O-])OCO5)CC3)c(F)cc2c1=O | > 128

test system: Staphylococcus aureus; experiment: Antibacterial activity against methicillin-sensitive Staphylococcus aureus 10-14 after 18 to 24 hrs by NCCLS method; assay type: functional; procedure, shortened: as §1

Row | Structure (SMILES) | MIC [µg/mL]
12 | O=C(O)c1cn(C2CC2)c2cc(N3CCN(Cc4cc5c(cc4[N+](=O)[O-])OCO5)CC3)c(F)cc2c1=O | 1 (≈ 1.96 µM)

test system: Escherichia coli; experiment: Antibacterial activity against extended spectrum beta-lactamases producing Escherichia coli 10-4 after 18 to 24 hrs by NCCLS method; assay type: functional; procedure, shortened: as §1

Row | Structure (SMILES) | MIC [µg/mL]
13 | O=C(O)c1cn(C2CC2)c2cc(N3CCN(Cc4cc5c(cc4[N+](=O)[O-])OCO5)CC3)c(F)cc2c1=O | 8 (≈ 15.7 µM)

test system: Staphylococcus epidermidis; experiment: Antibacterial activity against methicillin-resistant Staphylococcus epidermidis 10-10 after 18 to 24 hrs by NCCLS method; assay type: functional
Procedure, shortened: (§2)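 Incubated at 35 °C for 18–24 h under NCCLS (M100-S11) standards. MIC was read as the lowest concentration giving complete inhibition of visible bacterial growth.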

Row | Structure (SMILES) | MIC [µg/mL]
14 | O=C(O)c1cn(C2CC2)c2cc(N3CCN(Cc4cc5c(cc4[N+](=O)[O-])OCO5)CC3)c(F)cc2c1=O | 16 (≈ 31.3 µM)

test system: Staphylococcus epidermidis; experiment: Antibacterial activity against methicillin-resistant Staphylococcus epidermidis 10-13 after 18 to 24 hrs by NCCLS method; assay type: functional; procedure, shortened: as §2

Row | Structure (SMILES) | MIC [µg/mL]
15 | O=C(O)c1cn(C2CC2)c2cc(N3CCN(Cc4cc5c(cc4[N+](=O)[O-])OCO5)CC3)c(F)cc2c1=O | 32 (≈ 62.7 µM)

test system: Klebsiella pneumoniae; experiment: Antibacterial activity against extended spectrum beta-lactamases producing Klebsiella pneumoniae 10-2 after 18 to 24 hrs by NCCLS method; assay type: functional; procedure, shortened: as §1

Row | Structure (SMILES) | MIC [µg/mL]
16 | O=C(O)c1cn(C2CC2)c2cc(N3CCN(Cc4cc5c(cc4[N+](=O)[O-])OCO5)CC3)c(F)cc2c1=O | > 128

test system: Staphylococcus aureus; experiment: Antibacterial activity against methicillin-resistant Staphylococcus aureus 10-11 after 18 to 24 hrs by NCCLS method; assay type: functional; procedure, shortened: as §2

Row | Structure (SMILES) | MIC [µg/mL]
17 | O=C(O)c1cn(C2CC2)c2cc(N3CCN(Cc4cc5c(cc4[N+](=O)[O-])OCO5)CC3)c(F)cc2c1=O | 32 (≈ 62.7 µM)

test system: Klebsiella pneumoniae; experiment: Antibacterial activity against Klebsiella pneumoniae 10-3 after 18 to 24 hrs by NCCLS method; assay type: functional; procedure, shortened: as §1

Row | Structure (SMILES) | MIC [µg/mL]
18 | O=C(O)c1cn(C2CC2)c2cc(N3CCN(Cc4cc5c(cc4[N+](=O)[O-])OCO5)CC3)c(F)cc2c1=O | 2 (≈ 3.92 µM)

test system: Pseudomonas aeruginosa; experiment: Antibacterial activity against Pseudomonas aeruginosa 10-20 after 18 to 24 hrs by NCCLS method; assay type: functional; procedure, shortened: as §1

Row | Structure (SMILES) | MIC [µg/mL]
19 | O=C(O)c1cn(C2CC2)c2cc(N3CCN(Cc4cc5c(cc4[N+](=O)[O-])OCO5)CC3)c(F)cc2c1=O | 4 (≈ 7.84 µM)
